{
  "source": "paper PMC12671527",
  "about": "(Research in Pharmaceutical Sciences, 2025)",
  "assay_type_in_all_cases": "cell-based",
  "key": {"[1]": {"tested_on": "Staphylococcus epidermidis ATCC 700565", "assay": "Synergistic studies, broth microdilution checkerboard", "conditions": "levofloxacin combined with UP5, checkerboard, first no-growth well, triplicate", "how_it_was_run": "(§1)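 Checkerboard broth microdilution in Mueller-Hinton broth. Each well held graded concentrations of the peptide and levofloxacin in crossed combination, plus inoculum at 10^6 CFU/mL before mixing. Plates ran 18 h at 37 °C with growth read at OD 570 nm. Combination MICs were determined in triplicate. FIC = sum of combined/alone MIC ratios, with 100 µM used as the denominator when the solo MIC exceeded 100 µM.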"}, "[2]": {"tested_on": "Staphylococcus epidermidis ATCC 700565", "assay": "MIC and MBC, broth microdilution", "conditions": "ATCC700565, 18 h", "how_it_was_run": "(§2)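 Broth microdilution per CLSI. Isolates were revived from glycerol stocks, grown overnight in Mueller-Hinton broth and diluted to 10^6 CFU/mL, then mixed with equal volumes of serially diluted test compound, six wells per concentration. Plates ran 18 h at 37 °C with growth read at OD 570 nm; MIC was the lowest inhibiting concentration. MBC: clear wells streaked on agar for 24 h, 99.9% kill. Triplicate experiments. SI = MDCK IC50/MIC.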"}, "[3]": {"tested_on": "Enterococcus faecium ATCC 2316", "assay": "MIC and MBC, broth microdilution", "conditions": "ATCC2316, 18 h", "how_it_was_run": "as §2"}, "[4]": {"tested_on": "Staphylococcus aureus ATCC BAA-44", "assay": "Synergistic studies, broth microdilution checkerboard", "conditions": "levofloxacin combined with UP5, checkerboard, first no-growth well, triplicate", "how_it_was_run": "as §1"}, "[5]": {"tested_on": "Pseudomonas aeruginosa ATCC 3197", "assay": "Synergistic studies, broth microdilution checkerboard", "conditions": "levofloxacin combined with UP5, checkerboard, first no-growth well, triplicate"}, "[6]": {"tested_on": "Klebsiella pneumoniae ATCC 2814", "assay": "MIC and MBC, broth microdilution", "conditions": "ATCC2814, 18 h", "how_it_was_run": "as §2"}, "[7]": {"tested_on": "Enterococcus faecium ATCC 2316", "assay": "Synergistic studies, broth microdilution checkerboard", "conditions": "levofloxacin combined with UP5, checkerboard, first no-growth well, triplicate", "how_it_was_run": "as §1"}, "[8]": {"tested_on": "Klebsiella pneumoniae ATCC 2814", "assay": "Synergistic studies, broth microdilution checkerboard", "conditions": "levofloxacin combined with UP5, checkerboard, first no-growth well, triplicate", "how_it_was_run": "as §1"}, "[9]": {"tested_on": "Acinetobacter baumannii ATCC 1799", "assay": "Synergistic studies, broth microdilution checkerboard", "conditions": "levofloxacin combined with UP5, checkerboard, first no-growth well, triplicate", "how_it_was_run": "as §1"}, "[10]": {"tested_on": "Acinetobacter baumannii ATCC 1799", "assay": "MIC and MBC, broth microdilution", "conditions": "ATCC1799, 18 h", "how_it_was_run": "as §2"}, "[11]": {"tested_on": "Pseudomonas aeruginosa ATCC 3197", "assay": "MIC and MBC, broth microdilution", "conditions": "ATCC3197, 18 h", "how_it_was_run": "as §2"}},
  "data": [
    {"smiles": "C[C@H]1COc2c(N3CCN(C)CC3)c(F)cc3c(=O)c(C(=O)O)cn1c23", "note": "[Levofloxacin, levofloxacin]", "values": [
      {"measurement": "MIC in combination, Levofloxacin", "setting": "[1]", "value": 6.25, "unit": "µM"},
      {"measurement": "MIC", "setting": "[2]", "value": 25, "unit": "µM"},
      {"measurement": "MIC", "setting": "[3]", "value": 50, "unit": "µM"},
      {"measurement": "MIC in combination, Levofloxacin", "setting": "[4]", "value": 12.5, "unit": "µM"},
      {"measurement": "MIC in combination, Levofloxacin", "setting": "[5]", "value": 12.5, "unit": "µM"},
      {"measurement": "MIC", "setting": "[6]", "value": "> 100", "unit": "µM"},
      {"measurement": "MIC in combination, Levofloxacin", "setting": "[7]", "value": 12.5, "unit": "µM"},
      {"measurement": "MIC in combination, Levofloxacin", "setting": "[8]", "value": 25, "unit": "µM"},
      {"measurement": "MIC in combination, Levofloxacin", "setting": "[9]", "value": 12.5, "unit": "µM"},
      {"measurement": "MIC", "setting": "[10]", "value": "> 100", "unit": "µM"},
      {"measurement": "MIC", "setting": "[11]", "value": 25, "unit": "µM"}
    ]}
  ]
}
